Screening results: PubChem BioAssay, several laboratories
STAT3 activator: increases IL-6 driven STAT3 reporter signal; U3A cells, IL-6 STAT3-luciferase reporter, luminescence; 100% = signal with IL-6 EC80 alone; activation (% of control), % at 5.6 µM; actives 0.91% (n = 190,000);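 active = activation above the screen-wide mean of compound activation plus 3 SD, cut at about 130% in these data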;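 note: 0% = background luminescence of wells with medium and substrate only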
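Test system: STAT3-luciferase reporter U3A cells; Detection: reporter luminescence signal; Times: 1 h compound pre-exposure, 6 h IL-6 stimulation, 37 °C; Benchmarks: IL-6-only high control; Also added: IL-6 stimulus at 33 ng/mL final.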
AHR activator: activators of human aryl hydrocarbon receptor; actives 2.5% (n = 320,000); AHR-responsive luciferase reporter cells, luminescence; activation, % at 5 µM; in the data active = activation above about 47%;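 note: 0% = vehicle wells and 100% = reference agonist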
GAA850 FXN act: activators of GAA850 frataxin (FXN) promoter. HEK293 lucGAA850 FXN promoter luciferase reporter, 24 h; percent of 10 µM SAHA response. activation, % at 6 µM. actives 0.56% (n = 360,000). AID 540364;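 active = activation above the average of all compounds screened plus 3 SD, cutoff fixed separately per campaign, cut at about 7.5% in these data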;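 note: 0% = DMSO wells and 100% = 10 µM SAHA wells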
ABCB6 inh 2: human ABCB6 transporter inhibition; Q9NP58; actives 0.19% (n = 360,000); AID 602162; fluorescence ratio to DMSO, % at 10 µM; K562-ABCB6 porphyrin accumulation, flow cytometry, 1 h; active compounds read low;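 active = fluorescence ratio to DMSO below 75%, the collection mean minus 3 SD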;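 note: signal is porphyrin accumulated inside mitochondria; 100% equals median channel fluorescence of DMSO control wells; lower ratio means ABCB6 inhibition with less porphyrin fluorescence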
Target sequence (Q9NP58 whole entry, looked up): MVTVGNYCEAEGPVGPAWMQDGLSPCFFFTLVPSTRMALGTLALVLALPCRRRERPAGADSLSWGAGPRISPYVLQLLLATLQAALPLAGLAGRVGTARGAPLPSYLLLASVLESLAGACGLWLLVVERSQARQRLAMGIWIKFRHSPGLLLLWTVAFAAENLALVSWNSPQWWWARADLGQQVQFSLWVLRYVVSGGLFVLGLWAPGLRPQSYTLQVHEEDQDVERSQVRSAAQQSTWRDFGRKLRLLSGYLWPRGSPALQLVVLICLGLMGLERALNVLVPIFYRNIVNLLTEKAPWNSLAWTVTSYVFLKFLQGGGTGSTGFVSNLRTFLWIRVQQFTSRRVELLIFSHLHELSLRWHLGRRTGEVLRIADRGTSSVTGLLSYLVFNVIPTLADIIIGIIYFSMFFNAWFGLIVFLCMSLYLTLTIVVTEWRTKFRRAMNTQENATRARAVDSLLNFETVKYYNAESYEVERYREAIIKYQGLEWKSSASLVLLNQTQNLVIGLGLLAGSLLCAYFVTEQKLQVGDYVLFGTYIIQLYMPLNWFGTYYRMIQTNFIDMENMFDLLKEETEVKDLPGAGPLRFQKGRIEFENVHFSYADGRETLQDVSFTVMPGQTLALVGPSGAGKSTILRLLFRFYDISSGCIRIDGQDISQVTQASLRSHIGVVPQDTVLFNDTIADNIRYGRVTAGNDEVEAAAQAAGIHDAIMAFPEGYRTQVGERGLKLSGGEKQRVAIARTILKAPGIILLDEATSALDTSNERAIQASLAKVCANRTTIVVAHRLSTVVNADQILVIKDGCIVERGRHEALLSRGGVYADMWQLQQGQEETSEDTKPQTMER
Starred values were filed as active, the others as inactive; . = not tested or not shown. Shown are actives, neighbours in structure and some others; about 3.3% of the full set was active somewhere.

SMILES	STAT3 activator	AHR activator	GAA850 FXN act	ABCB6 inh 2
O=C(N/C(=C/C=C/c1ccccc1)C(=O)N1CCOCC1)c1ccccc1Cl	126	67*	2	96
CCCCCC(=O)Nc1nc(C)c(-c2csc(Nc3ccccc3OCC)n2)s1	103	67*	-1	105
Cc1ccc(Cl)c2sc(NC(=O)C3=COCCO3)nc12	.	58*	2	100
S=c1[nH]c(-c2ccccc2)cn1/N=C/c1ccccc1Br	99	62*	2	92
COc1c(F)c(F)c(C(=O)Nc2ccccc2N2CCN(C(C)=O)CC2)c(F)c1F	112	50*	-1	98
COc1ccc(C(=O)C[n+]2cccc3cc(OC)ccc32)cc1	.	0	-1	108
CC(=O)Nc1sc(N/N=C\c2cccc(Cl)c2)nc1-c1cccs1	133*	32	1	95
O=C(C/C=N\OCc1ccc([N+](=O)[O-])cc1)Nc1ccc(F)cc1F	98	-3	2	108
CCN(CC)C(=O)[C@H]1CC(CC(=O)NCc2ccc(OC)c(OC)c2)C(=O)N2CCc3c([nH]c4ccccc34)[C@]12C (stereo partly drawn)	.	5	-1	95
COc1ccc(/C=C/C2=CCN(Cc3ccc(OC)cc3)CC2)cc1	134*	-2	0	103
CCOc1ccccc1C(=O)Nc1cc(C)ccc1NC(=O)c1ccco1	.	68*	-6	92
Clc1ccccc1-c1nc(/C=N/N2CCOCC2)c2ccccn12	99	13	2	100
Cn1c(Sc2ccc(Br)cc2)c(C=O)c2ccccc21	157*	11	-6	97
COc1cccc(NCc2cc(=O)oc3cc(C)c(O)cc23)c1	.	16	1	94
O=C(Nc1cccc(NC(=O)c2nccc3ccccc23)c1)c1ccco1	.	102*	7	99
CC(C)(C)c1ccc(N2C(=O)Cc3c2nc(N)c(C#N)c3N)cc1	117	76*	2	100
Cn1ncc(Br)c1C(=O)Nc1ccc(Br)cn1	93	175*	0	98
CCC(=O)Nc1nc2ccc(NC(C)=O)cc2s1	105	76*	0	97
Cc1ccc2c(c1)-n1c(nc3cc(Cl)ccc3c1=O)C(Cc1ccccc1)NC2=O (stereo not drawn)	.	2	.	.
COc1ccccc1NC(=O)c1oc2ccccc2c1NC(=O)C1CC1	.	64*	-3	96
CCC(=O)N1CCc2cc(S(=O)(=O)N3CCN(c4cc(C)ccc4C)CC3)ccc21	.	2	1	102
C=CCNC(=S)N/N=C/c1ccc(-c2ccc(OC)cc2)o1	95	64*	2	94
Cc1c(C(=O)Nc2cnccn2)oc2ccccc12	124	93*	-1	106
C[C@@H](Oc1ccccc1)c1nnn(Cc2ccccc2)c1-c1c([C@@H](C)Oc2ccccc2)nnn1Cc1ccccc1	.	0	.	.
Cc1ccc2occ(C3N[C@H](C(=O)O)CS3)c(=O)c2c1 (stereo partly drawn)	109	11	1	115
SMILES	STAT3 activator	AHR activator	GAA850 FXN act	ABCB6 inh 2
CCNC(=S)N/N=C/c1cn(Cc2ccccc2F)c2ccccc12	107	51*	3	79
O=S(=O)(Nc1ncnc2sc3c(c12)CCC3)c1ccc(Cl)s1	114	48*	2	94
O=C(Nc1ccc2c(c1)OCO2)c1cc(-c2cccnc2)nc2ccccc12	103	47*	0	97
C=CCNC(=O)c1ccc(N(C)S(=O)(=O)c2ccc(OC)cc2)cc1	101	-5	0	61*
CCCCC(=O)Nc1nc(C)c(-c2csc(Nc3cc(Cl)ccc3OC)n2)s1	104	70*	1	102
Cc1ccccc1C(=O)Oc1ccccc1N1C(=O)C2CC=CCC2C1=O (stereo not drawn)	98	75*	3	95
O=C1CSC(c2ccccn2)N1c1ccc(F)cc1F (stereo not drawn)	99	0	-1	99
Cc1cccc(S(=O)(=O)NC(=O)C2(C)CCN2C(=O)CCc2ccccc2)c1 (stereo not drawn)	.	.	2	94
O=C(CSc1nnc2c(Cl)cc(C(F)(F)F)cn12)NCc1ccc(F)cc1	102	1	1	98
CCCCc1ccc(NC(=S)N2CCN(C(=O)c3ccco3)CC2)cc1	.	.	0	89
COC(/C(=N/O)c1ccc(Cl)cc1)c1ccccc1 (stereo not drawn)	.	40	1	96
CCOCCn1c2ccccc2c2nc3ccccc3nc21	.	38	3	99
CC(=O)NCCc1nc2cc(NS(=O)(=O)c3ccccc3)ccc2n1C	.	-1	2	99
COc1ccccc1C1N(c2ccc(Cl)cc2)C(=O)C2CCCN21 (stereo not drawn)	134*	10	-4	91
COc1cc2c(cc1OC)C(c1ccc(C(F)(F)F)cc1)CC(=O)N2 (stereo not drawn)	.	54*	3	101
COc1ccccc1NC(=O)C(=O)N/N=C/c1cccs1	106	47*	7	93
CC(C)N(Cc1cn(C)nc1-c1cccc(Cl)c1)Cc1nccn1C	105	1	2	103
COc1ccc(NC(=O)C2(C)CCN2Cc2cccc(OC)c2OC)cc1OC (stereo not drawn)	.	.	1	88
O=C(Nc1ccccc1)n1ccc(-c2ccc(-n3ccnc3)cc2)n1	103	83*	.	.
CCCCn1c(SCC2CCCO2)nc2cc(S(N)(=O)=O)ccc21 (stereo not drawn)	101	0	1	105
CN1CCSc2ccc(C(=O)Nc3cccc(F)c3)cc21	.	126*	5	97
CCNC(=S)N=Nc1c(O)[nH]c2ccc([N+](=O)[O-])cc12	77	27	2	82
Cc1nc2nc(-c3ccc(Cl)cc3)[nH]n2c(=O)c1C	86	.	.	.
O=C(CN1CCN(S(=O)(=O)c2ccc(Cl)cc2)CC1)c1ccc(O)c(O)c1	.	0	4	95
CC(C)(C)OC(=O)CNC(=O)c1[nH]cnc1C(=O)NCCCCCNC(=O)OC(C)(C)C	.	0	-4	74*
SMILES	STAT3 activator	AHR activator	GAA850 FXN act	ABCB6 inh 2
NS(=O)(=O)c1ccc(-c2ccc(/C=C3\C(=O)Nc4ccccc43)o2)cc1	.	74*	.	.
C/C(=N\O)c1c(O)cc(-c2ccccc2)n(-c2ccccc2)c1=O	.	-1	-1	99
COc1ccccc1NC(=O)c1cc2ccccc2o1	165*	74*	5	117
CC(=O)Nc1nc(CC(=O)c2ccccc2)cs1	.	58*	2	105
O=[N+]([O-])c1ccccc1/C=C/c1ccc2ccccc2n1	.	75*	4	92
COc1ccc(C(=O)Nc2nc3ccccc3[nH]2)cc1OC	85	23	1	103
CC(C)C(=O)N1CCC1(C)C(=O)Nc1nc2ccccc2[nH]1 (stereo not drawn)	.	.	-1	105
COc1cc(OC)cc(-c2nc(-c3ccc(Br)cc3)no2)c1	91	5	-2	100
Cc1ccc(C(=O)Nc2ccc3cn[nH]c3c2)cc1S(=O)(=O)N1CCOCC1	142*	17	4	102
NC(Cc1ccccc1)c1csc(NC(=O)Nc2ccccc2Oc2ccccc2)n1 (stereo not drawn)	.	.	4	94
Cc1ccc(C)n1-n1cnc2scc(-c3cccs3)c2c1=O	105	2	1	100
CCOC(=O)C1CCCN(c2nc3ccccc3nc2NS(=O)(=O)c2ccc(C)cc2)C1 (stereo not drawn)	.	0	3	97
